ChEMBL document CHEMBL3868589, “Purification, Conformational Analysis, and Properties of a Family of Tigerinin Peptides from Skin Secretions of the Crowned Bullfrog Hoplobatrachus occipitalis” (J Nat Prod, 2016)
Activity calls are given as the source filed them. The calls are words filed in the database; no cut-off is given here. Where a SMILES comes first, the peptide text is derived from it.

Legend:
Mus musculus [1] = species on record: Mus musculus; assay: Toxicity in NIH Swiss mouse erythrocytes assessed as hemolytic activity up to 500 uM incubated for 60 mins; settings: erythrocyte, 1 h
How it was run: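 Washed erythrocytes (2 × 10^7 cells) from male NIH Swiss mice incubated 60 min at 37 °C with peptides at 31−500 μM. LC50 taken as mean concentration giving 50% hemolysis across three independent incubations.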

BRIN-BD11 [2] = assay: Inhibition of Katp in rat BRIN-BD11 cells assessed as minimum concentration required to produce increase in rate of insulin release over the basal rate after 20 mins in presence of 5.6 mM glucose by radioimmunoassay; type: cell-based
How it was run: (§1)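 BRIN-BD11 clonal β-cells attached overnight at 37 °C, then 20 min at 37 °C in KRB buffer with 5.6 mM glucose, peptides up to 1 μM. Insulin in supernatant by radioimmunoassay, expressed per 10^6 cells per 20 min. Parallel controls: 10 mM alanine, 1 μM GLP-1, 30 mM KCl.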

Rattus norvegicus = species on record: Rattus norvegicus; assay: Cytotoxicity in rat BRIN-BD11 cells assessed as effect on plasma membrane integrity through LDH release up to 1 uM after 20 mins in presence of glucose by nonradioactive CytoTox96 assay; type: toxicity, cell-based; settings: brin-bd11, 20 min
How it was run: (§2)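 BRIN-BD11 and GLUTag cells exposed to peptides (1 nM to 1 μM; n = 3) for 20 min at 37 °C in KRB buffer with 5.6 mM glucose. Membrane integrity judged by LDH in supernatant, measured with CytoTox96 nonradioactive kit.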

Mus musculus [3] = species on record: Mus musculus; assay: Cytotoxicity in mouse GLUTag cells assessed as effect on plasma membrane integrity through LDH release up to 1 uM after 20 mins in presence of glucose by nonradioactive CytoTox96 assay; type: toxicity, cell-based; how it was run: as §2
BRIN-BD11 [4] = assay: Inhibition of Katp in rat BRIN-BD11 cells assessed as insulin release at 1 uM after 20 mins in presence of 5.6 mM glucose by radioimmunoassay relative to basal level; type: cell-based; design: scale not given: the % may be the effect or the level left; how it was run: as §1
[5] = Induction of GLP1 release in mouse GLUTag cells at 1 uM after 2 hrs in presence of 2 mM glucose by ELISA relative to basal level
[6] = Induction of GLP1 release in mouse GLUTag cells assessed as minimum concentration required to produce increase in rate of GPL1 release over the basal rate after 2 hrs in presence of 2 mM glucose by ELISA
BRIN-BD11 [7] = assay: Inhibition of Katp in rat BRIN-BD11 cells assessed as minimum concentration required to produce 83% increase in rate of insulin release over the basal rate after 20 mins in presence of 5.6 mM glucose by radioimmunoassay; type: cell-based; how it was run: as §1
Mus musculus [8] = species on record: Mus musculus; assay: Antiinflammatory activity in C57BL/6 mouse unstimulated peritoneal cells assessed as reduction of IFN-gamma at 1 ug/ml after 24 hrs by ELISA; type: functional
How it was run: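 Peritoneal cells lavaged with 5 mL cold PBS from unstimulated adult C57BL/6 mice (mixed macrophages, B-, T-, NK cells), resuspended in RPMI 1640 + 10% FBS, 2 × 10^5 cells/well. Peptides at 1, 5 and 10 μg/mL for 24 h at 37 °C; three independent incubations, 6 mice per group. IFN-γ in cell-free supernatant by ELISA in triplicate, compared with medium only.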

[9] = Induction of GLP1 release in mouse GLUTag cells at 10 nM after 2 hrs by ELISA relative to basal level
BRIN-BD11 [10] = assay: Inhibition of Katp in rat BRIN-BD11 cells assessed as increase in insulin release after 20 mins by radioimmunoassay; type: cell-based
BRIN-BD11 [11] = assay: Inhibition of Katp in rat BRIN-BD11 cells assessed as increase in rate of insulin release after 20 mins in presence of 5.6 mM glucose by radioimmunoassay relative to basal level; type: cell-based; how it was run: as §1
[12] = Induction of increase in glucose-induced insulin secretion in rat BRIN-BD11 cells assessed as insulin release per million cells at 10 mM after 20 mins by radioimmunoassay (reference value: 1 +/- 0.03 ng); type: functional; how it was run: as §1
[13] = Induction of increase in glucose-induced insulin secretion in rat BRIN-BD11 cells assessed as insulin release per million cells at 30 mM after 20 mins by radioimmunoassay (reference value: 1 +/- 0.03 ng); type: functional; how it was run: as §1

| Compound | Activity (Mus musculus [1]) | Activity (BRIN-BD11 [2]) | Activity (Rattus norvegicus) | Activity (Mus musculus [3]) | Activity (BRIN-BD11 [4]) | Activity [5] | Activity [6] | further results |
| --- | --- | --- | --- | --- | --- | --- | --- | --- |
| CC[C@H](C)[C@H](NC(=O)[C@@H](N)CCCNC(=N)N)C(=O)N[C@@H](CS)C(=O)N[C@H](C(=O)N[C@@H](C)C(=O)N[C@H](C(=O)N1CCC[C@H]1C(=O)N[C@@H](CC(C)C)C(=O)N1CCC[C@H]1C(=O)N[C@@H](CCSC)C(=O)N[C@@H](CS)C(=O)N[C@@H](CC(C)C)C(=O)O)[C@@H](C)CC)[C@@H](C)O (H-RICTAIPLPMCL-OH) | Non-Toxic | 1 ×10⁻⁷ M | Non-Toxic | Non-Toxic | 233% | 217.5% | 1 ×10⁻⁶ M |  |
| CC[C@H](C)[C@H](NC(=O)[C@@H](N)CCCNC(=N)N)C(=O)N[C@@H](CS)C(=O)N[C@H](C(=O)N1CCC[C@H]1C(=O)N[C@H](C(=O)N1CCC[C@H]1C(=O)N[C@@H](Cc1ccccc1)C(=O)N1CCC[C@H]1C(=O)N[C@@H](CCSC)C(=O)N[C@@H](CS)C(=O)N[C@@H](Cc1ccc(O)cc1)C(=O)O)[C@@H](C)CC)[C@@H](C)O (H-RICTPIPFPMCY-OH) | Non-Toxic |  | Non-Toxic | Non-Toxic | 395% | 159% |  | Activity (BRIN-BD11 [7]): 1 ×10⁻⁹ M |
| CC[C@H](C)[C@H](NC(=O)[C@H](CS)NC(=O)[C@@H](NC(=O)[C@@H](N)CCCNC(=N)N)[C@@H](C)O)C(=O)N1CCC[C@H]1C(=O)N[C@H](C(=O)N1CCC[C@H]1C(=O)N[C@@H](CC(C)C)C(=O)N[C@H](C(=O)N[C@@H](CCSC)C(=O)N[C@@H](CS)C(=O)O)C(C)C)[C@@H](C)CC (H-RTCIPIPLVMC-OH) | Non-Toxic | 1 ×10⁻⁷ M | Non-Toxic | Non-Toxic | 201% | 193% | 1 ×10⁻⁷ M | Activity (Mus musculus [8]): Active |
| CC[C@H](C)[C@H](NC(=O)[C@H](CS)NC(=O)[C@@H](NC(=O)[C@@H](N)CCCNC(=N)N)[C@@H](C)O)C(=O)N1CCC[C@H]1C(=O)N[C@H](C(=O)N1CCC[C@H]1C(=O)N1CCC[C@H]1C(=O)N[C@H](C(=O)N[C@@H](CS)C(=O)N[C@@H](Cc1ccccc1)C(=O)O)C(C)C)[C@@H](C)CC (H-RTCIPIPPVCF-OH) | Non-Toxic | 1 ×10⁻⁶ M | Non-Toxic | Non-Toxic | 163% |  | 1 ×10⁻⁸ M | Activity (Mus musculus [8]): Active; Activity [9]: 289.3% |
| CC[C@H](C)[C@H](NC(=O)[C@H](C)NC(=O)[C@H](CO)NC(=O)[C@H](CS)NC(=O)[C@@H](NC(=O)[C@@H](N)CCCNC(=N)N)C(C)C)C(=O)N1CCC[C@H]1C(=O)N[C@@H](CC(C)C)C(=O)N1CCC[C@H]1C(=O)N[C@@H](Cc1c[nH]c2ccccc12)C(=O)N[C@@H](CS)C(=O)N[C@@H](Cc1cnc[nH]1)C(=O)O (H-RVCSAIPLPWCH-OH) |  |  |  |  |  |  |  | inhibition (BRIN-BD11 [10]): Dose-dependent effect; inhibition (BRIN-BD11 [11]): Dose-dependent effect |
| C[C@H](N)C(=O)O [ALANINE] |  |  |  |  |  |  |  | Activity [12]: 3.05 ng |
| [Cl-].[K+] [POTASSIUM CHLORIDE] |  |  |  |  |  |  |  | Activity [13]: 4.05 ng |
